PHOSPHO1 inh: PubChem AID 1565. Phosphoethanolamine/phosphocholine phosphatase (Homo sapiens), Q8TCT1. recombinant PHOSPHO1, absorbance phosphatase assay. inhibition, % at 13.3 µM. 1.1% of 290,000 active; in the data active means inhibition above about 60%
Target sequence (Q8TCT1 whole entry, looked up): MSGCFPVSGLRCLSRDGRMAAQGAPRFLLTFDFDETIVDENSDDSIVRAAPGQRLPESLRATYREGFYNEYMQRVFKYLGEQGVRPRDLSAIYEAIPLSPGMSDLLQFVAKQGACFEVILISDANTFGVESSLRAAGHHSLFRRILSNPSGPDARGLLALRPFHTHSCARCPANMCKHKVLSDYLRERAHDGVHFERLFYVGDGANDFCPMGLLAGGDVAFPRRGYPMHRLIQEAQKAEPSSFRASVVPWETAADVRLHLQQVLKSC
Calb FLC: C. albicans growth inhibition with fluconazole, primary screen, CaCi-2 strain, Alamar Blue fluorescence | 0.57% of 300,000 active | C. albicans CaCi-2 (fluconazole-resistant clinical isolate) + fluconazole, 48 h | AID 1979, 2009 | growth inhibition, % (test concentration not listed);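 active means growth inhibition above about 58% in most replicates, limit read from the data, passing the limit was not always enough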;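 further: all wells also contain fluconazole at 8 µg/ml as a sub-toxic cotreatment; 0% = median of DMSO wells and 100% = median of geldanamycin control wells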
VIM-2 inh: VIM-2 metallo-beta-lactamase inhibitors, primary screen, biochemical, epi-absorbance readout, Pseudomonas aeruginosa enzyme; 0.89% of 290,000 active; inhibition, % at 5.6 µM; purified VIM-2, nitrocefin hydrolysis, epi-absorbance fluorescence;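 active means inhibition above the mean of all tested compounds plus 3 SD, cutoff set per screening run, cut at about 7.5% in these data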;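 further: red hydrolysis product quenches plate fluorescence so inhibitors raise well fluorescence; 0% = enzyme with DMSO and 100% = DMSO without enzyme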
ARFGAP1 inhibitor: inhibitors of rat ARFGAP1 GAP activity, primary screen, biochemical, fluorescence polarization, GDP tracer | ADP-ribosylation factor GTPase-activating protein 1 (Rattus norvegicus), Q62848 | Arfgap1-stimulated ARF1 GTP hydrolysis, GDP FP detection | inhibition, % at 16.5 µM | 0.26% of 360,000 active;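 active means inhibition above a per-plate limit, mean inhibition of low control wells plus 3 SD, cut at about 25% in these data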;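 further: 0% = DMSO wells with enzyme and 100% = wells lacking Arfgap1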
Target sequence (Q62848 1-136 limits assumed): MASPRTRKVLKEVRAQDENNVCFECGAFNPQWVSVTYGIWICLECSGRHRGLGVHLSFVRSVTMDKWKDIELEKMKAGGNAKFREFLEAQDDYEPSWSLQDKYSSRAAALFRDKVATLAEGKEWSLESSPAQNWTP
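Material: rat Arfgap1 GAP domain (His6, aa 1-136), purified enzyme. Also added: human ARF1(Δ1-17)-GTP substrate. Compound dosing: 16.5 µM single point, 1.26% DMSO. Timing: enzyme reaction 120 min at 25 °C after 20 min preincubation. Signal: GDP detection by fluorescence polarization. Read-out basis: percent inhibition of GAP-stimulated GDP formation, scaled between DMSO and no-Arfgap1 medians.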
IMP-1 inhibitor: IMP-1 metallo-beta-lactamase inhibitors, primary screen, biochemical, epi-absorbance readout, Pseudomonas aeruginosa enzyme; AID 1556, 2009; 0.45% of 290,000 active; metallo-beta-lactamase IMP-1 (Pseudomonas aeruginosa); purified IMP-1, nitrocefin hydrolysis, epi-absorbance fluorescence; inhibition, % at 5.6 µM;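 active means inhibition above the mean plus 3 SD of all compounds in the same screening run, cut at about 4.5% in these data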;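 further: 0% = IMP-1 with DMSO and 100% = DMSO wells lacking enzyme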
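System: purified recombinant IMP-1 beta-lactamase. Medium: Zinc- and detergent-supplemented HEPES buffer, pH 7.1. Compound: one 5.6 µM dose […]. Schedule: 15 min preincubation plus 25 min reaction at 25 °C. Technique: Epi-absorbance fluorescence, 480 nm excitation, 530 nm emission.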
ASAP1 GAP inh: inhibitors of human ASAP1 ArfGAP activity, primary screen, biochemical, fluorescence polarization; inhibition, % at 16.5 µM; ASAP1-stimulated ARF1 GTP hydrolysis, GDP FP detection; AID 624377, 2012; Arf-GAP with SH3 domain, ANK repeat and PH domain-containing protein 1 (Homo sapiens), …; 0.19% of 360,000 active; in the data active means inhibition above about 25%;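 further: 0% = vehicle with enzyme and substrate and 100% = no enzyme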
VIM-2 confirm: P. aeruginosa VIM-2 enzyme inhibition – biochemical, epi-absorbance, HTS, confirmation; shares compounds with IMP-1 inhibitor; purified VIM-2 enzyme, nitrocefin absorbance; inhibition, % at 5.6 µM; 73% of 200 active; AID 1860, 2009; in the data active means inhibition above about 8%;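 further: 0% = enzyme with vehicle and 100% = no enzyme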
TEM-1 counter: Serine beta-lactamase TEM-1 inhibition, biochemical epi-absorbance counter-screen for IMP-1/VIM-2 inhibitor program; TEM-1 beta-lactamase, nitrocefin absorbance inhibition; AID 2184, 2009; 50% of 200 active; shares compounds with IMP-1 inhibitor; inhibition, % at 5.6 µM; in the data active means inhibition above about 0.66%
Target sequence (P62593 whole entry, looked up): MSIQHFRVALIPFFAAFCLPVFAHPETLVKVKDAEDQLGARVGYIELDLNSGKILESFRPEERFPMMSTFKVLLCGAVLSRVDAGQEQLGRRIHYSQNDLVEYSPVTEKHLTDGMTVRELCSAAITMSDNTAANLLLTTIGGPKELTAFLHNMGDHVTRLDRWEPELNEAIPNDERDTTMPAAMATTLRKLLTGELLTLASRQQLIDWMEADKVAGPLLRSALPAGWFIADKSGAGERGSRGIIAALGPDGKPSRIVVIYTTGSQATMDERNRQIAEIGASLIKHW
IMP-1 inh conf: IMP-1 metallo-beta-lactamase inhibitors, confirmation, biochemical, epi-absorbance, hits shared with VIM-2 screen | purified IMP-1 enzyme, absorbance substrate hydrolysis | 60% of 200 active | inhibition, % at 5.6 µM | AID 2189, 2009 | shares compounds with IMP-1 inhibitor; in the data active means inhibition above about 4.9%;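 further: 0% = enzyme with vehicle and 100% = vehicle without enzyme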
Starred values were filed as active, the others as inactive; ? = inconclusive; · = no result shown. A selection: hits, their analogues and other compounds. The true share with any hit is near 2.6%.

SMILES	PHOSPHO1 inh	Calb FLC	VIM-2 inh	ARFGAP1 inhibitor	IMP-1 inhibitor	ASAP1 GAP inh	VIM-2 confirm	TEM-1 counter	IMP-1 inh conf
Cc1ccc2ccc(C(Nc3ccccn3)c3ccccc3)c(O)c2n1 (configuration not stated)	4	-5	-6	10	-6	-20	·	·	·
COCCCNCCCCOc1ccc(Br)cc1Cl	-14	-8	-4	-10	0	-8	·	·	·
Nc1ccc2nc3c(=O)n(CCc4ccccc4)c(=O)[nH]c3nc2c1	32	0	9.1*	-4	11*	-6	19*	33*	18*
CC(C)(C)Nc1nc(Cl)nc(N(C#N)CN2C(=O)c3ccccc3S2(=O)=O)n1	-6	2	12*	-9	11*	-4	1	-3	-2
CC(C)Nc1c([N+](=O)[O-])c(=O)oc2ccccc12	46	-2	-2	14	-1	-5	·	·	·
CCN(CC)c1ccc(/C=C2\C(=N)N3N=C(CC(=O)N4CCOCC4)SC3=NC2=O)cc1	38	-7	11*	-1	6.4*	15	9.3*	-1	3
S=c1[nH]nc(-c2ccc3ccccc3n2)n1-c1ccccc1	-15	0	2	0	-3	12	·	·	·
COc1ccc2c3c(cccc13)C(=O)CC2	11	4	17*	7	16*	-4	1	1.7*	-2
CN(c1ccccc1)c1ccc(/C=C(/CCC(=O)O)c2nc3ccccc3s2)cc1[N+](=O)[O-]	·	·	·	2	·	6	·	·	·
COCCN1CCCc2nc(-c3ccc(F)cc3)ccc21	·	·	·	-9	·	10	·	·	·
COc1ccc(N=Nc2nc3ccc(Br)cc3n2C)cc1	-31	15	26*	-3	25*	2	-2	-5	-4
O=c1ccc2c(-c3ccccc3)c3ccc(O)cc3oc-2c1	-7	9	81*	-17	84*	-8	101*	152*	96*
COc1ccccc1N1N=C(c2ccc([N+](=O)[O-])cc2)CC1c1ccccc1 (configuration not stated)	14	2	31*	19	35*	-1	18*	27*	16*
O=P(O)(O)COc1ccccc1P(=O)(c1ccccc1)c1ccccc1	-3	-6	12*	0	5.3*	4	16*	-4	-5
CCN(CC)C1=CC2=CC(=C(C#N)C#N)CCC2CC1 (configuration not stated)	0	·	36*	-5	47*	4	60*	79*	58*
COC(=O)c1cc2c(c3c4cc(C)ccc4n(S(=O)(=O)c4ccc(OC)cc4)c13)C(=O)N(Cc1ccc(C(F)(F)F)cc1)C2	·	·	·	-5	·	-4	·	·	·
Cc1c(OC(C)C(=O)NCCN2CCOCC2)ccc2c(-c3ccccc3)cc(=O)oc12 (configuration not stated)	22	-1	1	-16	-1	-21	·	·	·
CC(C)C[C@H]1CNC(=O)C(=O)N1C[C@@H]1CCCN1C[C@H](Cc1ccccc1)N1C[C@H](CC(C)C)N(CC2CCCCC2)C(=O)C1=O	·	·	·	-3	·	-7	·	·	·
COc1ccccc1-n1c(SCC(=O)OC(C)C)nc2cccnc21	5	-8	16*	-8	38*	4	0	-2	-1
c1ccc(-c2nc(NCc3ccco3)c3ccccc3n2)nc1	-14	-21	15*	-6	8.8*	-2	13*	-3	1
O=C1CSC(=S)N1/N=C/c1cc(Br)c(O)c(Br)c1	48	0	13*	·	23*	·	26*	3.6*	37*
CC(=O)C1=C(C)NC(SCC(=O)c2ccc(F)cc2)=C(C#N)C1CC(C)C (configuration not stated)	-29	5	-1	3	-4	4	·	·	·
Oc1sc(C=Nc2ccccc2)c2ccccc12	65*	-69	17*	15	15*	11	23*	0	4
CCCCc1cc(=O)oc2cc(C)c(CN3CCCC3)c(O)c12	21	14	8.3*	-8	14*	-6	2	-3	5.6*
CCCCN(C)C1=CC2=CC(=C(C#N)C#N)CCC2CC1 (configuration not stated)	-19	?	30*	-4	43*	10	53*	79*	50*
SMILES	PHOSPHO1 inh	Calb FLC	VIM-2 inh	ARFGAP1 inhibitor	IMP-1 inhibitor	ASAP1 GAP inh	VIM-2 confirm	TEM-1 counter	IMP-1 inh conf
Cc1ccc(Cn2c(C(C)Nc3nc(-c4ccc(C)cc4)cs3)nc3cc(Cl)c(Cl)cc32)cc1 (configuration not stated)	-7	-15	12*	8	29*	12	11*	-6	25*
Cn1cc(/C=C(\C(=O)O)C(C(=O)O)=C2CCCCC2)c2ccccc21	4	13	9.5*	1	11*	-19	13*	0	10*
COc1ccc2ccccc2c1C1CC(=O)N2CN(C)CSC2=C1C#N (configuration not stated)	54	17	0	-8	-1	0	·	·	·
O=c1cc(CSc2ccc(Cl)cc2)nc(-c2ccccc2)[nH]1	44	1	-1	2	-4	-13	·	·	·
N#CC(C#N)=C1C=C2C=C(N3CCCCC3)CCC2CC1 (configuration not stated)	7	·	48*	·	58*	·	62*	87*	58*
COc1ccc(-c2ccc3c(n2)CCCN3S(=O)(=O)c2ccc(C(F)(F)F)cc2)cc1	·	·	·	3	·	2	·	·	·
COc1ccc(C(C)c2cc3c(cc2OCC(=O)O)OCO3)cc1 (configuration not stated)	·	·	·	0	·	-10	·	·	·
COc1cccc(CN2CCC2(C)C(=O)Nc2cccc(Oc3ccccc3)c2)c1OC (configuration not stated)	·	·	·	6	·	4	·	·	·
CCNc1ccc(Br)cc(C(=O)/C=C/c2c(Cl)cccc2Cl)c1=O	-18	-8	8.3*	·	6.0*	·	4	-1	-1
Nc1ccc2c3c(cccc13)C(=O)N(c1ccccc1)C2=O	8	4	35*	8	37*	3	35*	47*	33*
Cc1cc(/C=N/NC(N)=S)c(O)c(/C=N/NC(N)=S)c1	-91	1	26*	9	27*	5	26*	-2	25*
COc1cccc(CNC(=O)[C@H]2CCCN2)c1	·	·	·	-11	·	2	·	·	·
COc1cc(C=NNc2ccccc2[N+](=O)[O-])cc(OC)c1OC	·	·	·	3	·	5	·	·	·
O=C(C1CCN(S(=O)(=O)c2cccc3nsnc23)CC1)N1CCc2ccccc21	48	56	-3	-8	-2	-3	·	·	·
